Experiments:
[1] = compound: O=S1(=O)C=C(Sc2nnc(-c3ccccc3)o2)c2ccccc21; assay: (§1) Inhibition of recombinant Cryptococcus neoformans His-tagged IMPDH expressed in Escherichia coli BL21 (DE3) at 0.3 uM assessed as Km for substrate using IMP as fixed substrate at 500 uM and NAD as second substrate with varying concentrations of 31.25 to 1300 uM (reference value: 257.5 +/- 23 microM)
In short: (§2)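 Recombinant C. neoformans IMPDH, 100 nM final, reaction started by adding enzyme. NADH production monitored at 340 nm. Inhibitor series ran from 20 to 0.31 µM; MPA tested at 312 to 39 nM. Km and Vmax fitted to the Michaelis–Menten equation; inhibition type taken from shifts in Km and Vmax.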

[2] = compound: COc1ccccc1-c1nnc(SC2=CS(=O)(=O)c3ccccc32)o1; assay: as §1; in short: as §2
[3] = compound: O=S1(=O)C=C(Sc2nnc(-c3ccccc3)o2)c2ccccc21; assay: (§3) Inhibition of recombinant Cryptococcus neoformans His-tagged IMPDH expressed in Escherichia coli BL21 (DE3) at 10 uM assessed as Vmax for substrate using NAD as fixed substrate at 700 uM and IMP as second substrate with varying concentrations of 25 to 800 uM (reference value: 1.5 microM/min); in short: as §2
[4] = compound: COc1ccccc1-c1nnc(SC2=CS(=O)(=O)c3ccccc32)o1; assay: as §3; in short: as §2
[5] = substrate: COc1c(C)c2c(c(O)c1C/C=C(\C)CCC(=O)O)C(=O)OC2; conditions: Cryptococcus neoformans; 0.039 uM
[6] = compound: O=S1(=O)C=C(Sc2nnc(-c3ccccc3)o2)c2ccccc21; assay: (§4) Inhibition of recombinant Cryptococcus neoformans His-tagged IMPDH expressed in Escherichia coli BL21 (DE3) at 0.3 uM assessed as Vmax for substrate using NAD as fixed substrate at 700 uM and IMP as second substrate with varying concentrations of 25 to 800 uM (reference value: 1.5 microM/min); in short: as §2
[7] = compound: COc1ccccc1-c1nnc(SC2=CS(=O)(=O)c3ccccc32)o1; assay: as §4; in short: as §2
[8] = compound: O=S1(=O)C=C(Sc2nnc(-c3ccccc3)o2)c2ccccc21; assay: (§5) Inhibition of recombinant Cryptococcus neoformans His-tagged IMPDH expressed in Escherichia coli BL21 (DE3) at 0.3 uM assessed as Kcat for substrate using NAD as fixed substrate at 700 uM and IMP as second substrate with varying concentrations of 25 to 800 uM (reference value: 21.5 /s); in short: as §2
[9] = compound: COc1ccccc1-c1nnc(SC2=CS(=O)(=O)c3ccccc32)o1; assay: as §5; in short: as §2
[10] = compound: O=S1(=O)C=C(Sc2nnc(-c3ccccc3)o2)c2ccccc21; assay: Inhibition of recombinant Cryptococcus neoformans His-tagged IMPDH expressed in Escherichia coli BL21 (DE3) at 0.3 uM assessed as Kcat for substrate using IMP as fixed substrate at 500 uM and NAD as second substrate with varying concentrations of 31.25 to 1300 uM (reference value: 1.5 /s)
[11] = substrate: COc1c(C)c2c(c(O)c1C/C=C(\C)CCC(=O)O)C(=O)OC2; conditions: Cryptococcus neoformans; 0.156 uM
[12] = substrate: COc1c(C)c2c(c(O)c1C/C=C(\C)CCC(=O)O)C(=O)OC2; conditions: Cryptococcus neoformans; 0.039 uM; remark: listed apart in the source
[13] = substrate: COc1c(C)c2c(c(O)c1C/C=C(\C)CCC(=O)O)C(=O)OC2; conditions: Cryptococcus neoformans; 0.039 uM; remark: listed apart in the source
[14] = compound: O=S1(=O)C=C(Sc2nnc(-c3ccccc3)o2)c2ccccc21; assay: (§6) Inhibition of recombinant Cryptococcus neoformans His-tagged IMPDH expressed in Escherichia coli BL21 (DE3) at 10 uM assessed as Vmax for substrate using IMP as fixed substrate at 500 uM and NAD as second substrate with varying concentrations of 31.25 to 1300 uM (reference value: 1.5 microM/min); in short: as §2
[15] = compound: COc1ccccc1-c1nnc(SC2=CS(=O)(=O)c3ccccc32)o1; assay: as §6; in short: as §2
[16] = compound: O=S1(=O)C=C(Sc2nnc(-c3ccccc3)o2)c2ccccc21; assay: (§7) Inhibition of recombinant Cryptococcus neoformans His-tagged IMPDH expressed in Escherichia coli BL21 (DE3) at 10 uM assessed as Km for substrate using NAD as fixed substrate at 700 uM and IMP as second substrate with varying concentrations of 25 to 800 uM (reference value: 257.5 +/- 23 microM); in short: as §2
[17] = compound: COc1ccccc1-c1nnc(SC2=CS(=O)(=O)c3ccccc32)o1; assay: as §7; in short: as §2
[18] = substrate: COc1c(C)c2c(c(O)c1C/C=C(\C)CCC(=O)O)C(=O)OC2; conditions: Cryptococcus neoformans; 0.078 uM
[19] = substrate: COc1c(C)c2c(c(O)c1C/C=C(\C)CCC(=O)O)C(=O)OC2; conditions: Cryptococcus neoformans; 0.156 uM; remark: listed apart in the source
[20] = substrate: COc1c(C)c2c(c(O)c1C/C=C(\C)CCC(=O)O)C(=O)OC2; conditions: Cryptococcus neoformans; 0.078 uM; remark: listed apart in the source
[21] = substrate: COc1c(C)c2c(c(O)c1C/C=C(\C)CCC(=O)O)C(=O)OC2; conditions: Cryptococcus neoformans; 0.039 uM; remark: listed apart in the source
[22] = compound: O=S1(=O)C=C(Sc2nnc(-c3ccccc3)o2)c2ccccc21; assay: (§8) Inhibition of recombinant Cryptococcus neoformans His-tagged IMPDH expressed in Escherichia coli BL21 (DE3) at 10 uM assessed as Kcat for substrate using NAD as fixed substrate at 700 uM and IMP as second substrate with varying concentrations of 25 to 800 uM (reference value: 21.5 /s); in short: as §2
[23] = compound: COc1ccccc1-c1nnc(SC2=CS(=O)(=O)c3ccccc32)o1; assay: as §8; in short: as §2
[24] = substrate: COc1c(C)c2c(c(O)c1C/C=C(\C)CCC(=O)O)C(=O)OC2; conditions: Cryptococcus neoformans; 0.039 uM; remark: listed apart in the source
[25] = substrate: COc1c(C)c2c(c(O)c1C/C=C(\C)CCC(=O)O)C(=O)OC2; conditions: Cryptococcus neoformans; 0.156 uM; remark: listed apart in the source
[26] = compound: O=S1(=O)C=C(Sc2nnc(-c3ccccc3)o2)c2ccccc21; assay: (§9) Inhibition of recombinant Cryptococcus neoformans His-tagged IMPDH expressed in Escherichia coli BL21 (DE3) at 2.5 uM assessed as Vmax for substrate using IMP as fixed substrate at 500 uM and NAD as second substrate with varying concentrations of 31.25 to 1300 uM (reference value: 1.5 microM/min); in short: as §2
[27] = compound: COc1ccccc1-c1nnc(SC2=CS(=O)(=O)c3ccccc32)o1; assay: as §9; in short: as §2

B1: Inosine-5'-monophosphate dehydrogenase (Cryptococcus neoformans var. neoformans serotype D (strain JEC21 /ATCC MYA-565) (Filobasidiella neoformans)), Q5KP44 (protein)
chain: MADTNPNAPPRSDSLLNPADALKYLEEYPRGDGLSLQELMDSRKNGGLTYNDFLVLPGHISFPASDVSLQSRATKNIVLNTPFLSSPMDTVTEDRMAIALALHGGLGIIHHNCSAEEQAAMVRRVKKYENGFITDPLCLGPDATVGDVLEIKAKFGFCGVPITETGAPNSKLLGIVTGRDVQFQDAETPIKSVMTTEVVTGSSPITLEKANSLLRETKKGKLPIVDSNGHLVSLVARSDLLKNQNYPYASKVPESKQLYCGAAIGTRPGDKDRLKLLAEAGLDVVVLDSSQGDSVYQIEFIKWIKQTYPKIEIIAGNVVTREQAAQLIAAGADGLRIGMGSGSICITQEVMAVGRPQGTAVYAVAEFASRFGIPCIADGGIGNIGHIAKALALGASAVMMGGLLAGTTESPGEYFYHEGKRVKVYRGMGSIEAMEHTQRGSASGKRSILNLDNAATARYFSEADAVKVAQGVSGDVADKGSINKFVPYLFTGLQHSFQDAGVKSVSELHSCARSGSLRFELRTASAQLEGGVHGLNSYTKRLFA
Question: For B1, which Km [1] is on record?
Answer: 307 µM

Question: What about the Km [2] of the same protein?
Answer: 278 µM

Question: And the Vmax [3]?
Answer: 0.6 µM/min

Question: And the Vmax [4]?
Answer: 0.7 µM/min

Question: What about the Km [5] of the same protein?
Answer: 200 µM

Question: What about the Vmax [6] of the same protein?
Answer: 1.1 µM/min

Question: And the Vmax [7]?
Answer: 1.4 µM/min

Question: And the kcat [8]?
Answer: 1.1 s⁻¹

Question: And the kcat [9]?
Answer: 1.4 s⁻¹

Question: And the kcat [10]?
Answer: 1.5 s⁻¹

Question: What about the Vmax [11] of the same protein?
Answer: 0.26 µM/min

Question: What about the Vmax [12] of the same protein?
Answer: 0.9 µM/min

Question: And the kcat [13]?
Answer: 0.9 s⁻¹

Question: And the Vmax [14]?
Answer: 1 µM/min

Question: And the Vmax [15]?
Answer: 1 µM/min

Question: What about the Km [16] of the same protein?
Answer: 316 µM

Question: And the Km [17]?
Answer: 258 µM

Question: And the Km [18]?
Answer: 137 µM

Question: And the Km [19]?
Answer: 37 µM

Question: And the kcat [20]?
Answer: 0.6 s⁻¹

Question: And the Vmax [21]?
Answer: 1.1 µM/min

Question: What about the kcat [22] of the same protein?
Answer: 0.6 s⁻¹

Question: And the kcat [23]?
Answer: 0.7 s⁻¹

Question: And the kcat [24]?
Answer: 1.1 s⁻¹

Question: What about the Km [25] of the same protein?
Answer: 32 µM

Question: What about the Vmax [26] of the same protein?
Answer: 1.3 µM/min

Question: And the Vmax [27]?
Answer: 1.5 µM/min

Source: ChEMBL document CHEMBL4265991
